Residue numbers refer to the chain shown, from its start.
Legend:
Settings in all cases: stereoisomer not certain
OR5AR1 (Homo sapiens) = target: T1, OR5AR1 (Homo sapiens) (UniProt Q8NGP9)
T1 sequence (whole entry): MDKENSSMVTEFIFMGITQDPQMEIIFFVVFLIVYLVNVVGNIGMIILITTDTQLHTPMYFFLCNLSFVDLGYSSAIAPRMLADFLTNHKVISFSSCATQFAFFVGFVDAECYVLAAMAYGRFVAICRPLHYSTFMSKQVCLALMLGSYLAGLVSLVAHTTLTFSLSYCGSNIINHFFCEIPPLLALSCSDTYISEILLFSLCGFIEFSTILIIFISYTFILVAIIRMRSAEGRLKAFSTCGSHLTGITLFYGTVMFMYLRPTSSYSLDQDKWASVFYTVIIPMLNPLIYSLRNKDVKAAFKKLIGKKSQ
In short: (§1)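 Whether a receptor–molecule pair is responsive (active) rests on the original authors' judgment that its measured signal was statistically different from baseline. Pairs without that judgment are non-responsive (inactive). Sources used varied assay methods, commonly transient luciferase assays in mammalian cell lines.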

OR5AS1 (Homo sapiens) = target: T2, OR5AS1 (Homo sapiens) (UniProt Q8N127)
T2 sequence (whole entry): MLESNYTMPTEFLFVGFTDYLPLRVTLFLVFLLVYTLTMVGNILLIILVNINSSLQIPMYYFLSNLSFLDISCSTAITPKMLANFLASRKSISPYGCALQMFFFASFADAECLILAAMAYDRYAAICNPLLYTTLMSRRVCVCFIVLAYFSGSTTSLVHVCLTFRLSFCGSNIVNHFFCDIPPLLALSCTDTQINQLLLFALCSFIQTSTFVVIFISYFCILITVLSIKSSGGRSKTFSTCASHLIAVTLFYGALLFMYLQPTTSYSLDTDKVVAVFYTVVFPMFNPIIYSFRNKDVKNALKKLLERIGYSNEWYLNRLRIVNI
In short: as §1

OR5AU1 (Homo sapiens) = target: T3, OR5AU1 (Homo sapiens) (UniProt Q8NGC0)
T3 sequence (whole entry): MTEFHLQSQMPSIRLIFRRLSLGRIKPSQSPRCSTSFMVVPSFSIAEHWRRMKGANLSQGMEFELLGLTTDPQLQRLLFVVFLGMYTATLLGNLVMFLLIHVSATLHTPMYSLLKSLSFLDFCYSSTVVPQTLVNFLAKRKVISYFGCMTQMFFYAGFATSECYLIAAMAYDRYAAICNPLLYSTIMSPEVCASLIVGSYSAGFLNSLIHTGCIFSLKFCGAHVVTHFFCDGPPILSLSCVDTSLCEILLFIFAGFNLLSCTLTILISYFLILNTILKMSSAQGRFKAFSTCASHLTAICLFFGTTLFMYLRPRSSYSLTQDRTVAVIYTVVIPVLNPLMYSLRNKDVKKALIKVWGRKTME
In short: as §1

OR5B12 (Homo sapiens) = target: T4, OR5B12 (Homo sapiens) (UniProt Q96R08)
T4 sequence (whole entry): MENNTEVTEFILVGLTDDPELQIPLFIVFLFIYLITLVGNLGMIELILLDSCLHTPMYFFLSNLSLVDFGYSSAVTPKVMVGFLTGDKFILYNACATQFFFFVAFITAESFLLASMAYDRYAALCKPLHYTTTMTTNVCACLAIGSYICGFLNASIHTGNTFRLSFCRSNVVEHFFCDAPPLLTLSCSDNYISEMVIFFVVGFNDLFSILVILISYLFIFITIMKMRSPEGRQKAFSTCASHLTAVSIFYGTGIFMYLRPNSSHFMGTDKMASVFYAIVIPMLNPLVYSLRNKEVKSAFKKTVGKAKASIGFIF
In short: as §1

OR5B17 (Homo sapiens) = target: T5, OR5B17 (Homo sapiens) (UniProt Q8NGF7)
T5 sequence (whole entry): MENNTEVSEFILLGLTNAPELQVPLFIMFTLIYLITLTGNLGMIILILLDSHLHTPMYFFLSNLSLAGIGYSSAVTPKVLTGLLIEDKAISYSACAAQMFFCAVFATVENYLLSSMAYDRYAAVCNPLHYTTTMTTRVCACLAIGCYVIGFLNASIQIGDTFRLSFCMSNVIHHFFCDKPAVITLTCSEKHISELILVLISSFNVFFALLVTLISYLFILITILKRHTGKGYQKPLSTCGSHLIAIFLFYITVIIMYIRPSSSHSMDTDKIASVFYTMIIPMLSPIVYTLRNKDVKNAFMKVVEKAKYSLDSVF
In short: as §1

OR5B2 (Homo sapiens) = target: T6, OR5B2 (Homo sapiens) (UniProt Q96R09)
T6 sequence (whole entry): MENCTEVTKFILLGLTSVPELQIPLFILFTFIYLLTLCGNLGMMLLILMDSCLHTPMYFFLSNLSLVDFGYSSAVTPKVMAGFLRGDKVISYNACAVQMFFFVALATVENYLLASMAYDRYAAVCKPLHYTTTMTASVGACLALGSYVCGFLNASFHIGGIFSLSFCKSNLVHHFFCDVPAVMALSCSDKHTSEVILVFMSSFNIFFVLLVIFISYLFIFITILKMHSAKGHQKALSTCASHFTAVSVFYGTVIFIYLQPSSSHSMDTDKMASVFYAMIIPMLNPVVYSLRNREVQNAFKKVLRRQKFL
In short: as §1

OR5B2 E6D = system: T7, OR5B2 E6D
T7 sequence (whole entry): T6 sequence (whole entry) with E6D
In short: as §1

OR5B21 (Homo sapiens) = target: T8, OR5B21 (Homo sapiens) (UniProt A6NL26)
T8 sequence (whole entry): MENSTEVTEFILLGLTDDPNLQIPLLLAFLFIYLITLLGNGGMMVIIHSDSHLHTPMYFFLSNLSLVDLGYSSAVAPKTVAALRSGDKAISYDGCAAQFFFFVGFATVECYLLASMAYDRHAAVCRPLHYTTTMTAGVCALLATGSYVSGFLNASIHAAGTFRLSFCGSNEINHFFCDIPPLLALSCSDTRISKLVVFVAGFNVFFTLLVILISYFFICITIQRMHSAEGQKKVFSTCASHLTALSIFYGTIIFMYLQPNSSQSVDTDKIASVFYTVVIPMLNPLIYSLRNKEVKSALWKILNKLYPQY
In short: as §1

OR5B3 (Homo sapiens) = target: T9, OR5B3 (Homo sapiens) (UniProt Q8NH48)
T9 sequence (whole entry): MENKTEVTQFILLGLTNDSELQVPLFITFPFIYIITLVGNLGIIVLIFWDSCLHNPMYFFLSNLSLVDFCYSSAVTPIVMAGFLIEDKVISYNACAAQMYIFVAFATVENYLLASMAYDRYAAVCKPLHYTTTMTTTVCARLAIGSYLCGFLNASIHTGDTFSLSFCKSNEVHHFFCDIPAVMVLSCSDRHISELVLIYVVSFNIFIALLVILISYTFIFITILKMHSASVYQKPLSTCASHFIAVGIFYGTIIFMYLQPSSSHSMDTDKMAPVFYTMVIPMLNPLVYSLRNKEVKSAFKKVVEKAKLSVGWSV
In short: as §1

OR5B3 I198V G247A = system: T10, OR5B3 I198V G247A
T10 sequence (whole entry): T9 sequence (whole entry) with I198V, G247A
In short: as §1

OR5BC C141R = system: T11, OR5BC C141R
T11 sequence (whole entry): T4 sequence (whole entry) with C141R
In short: as §1

OR5BH L80I I85M = system: T12, OR5BH L80I I85M
T12 sequence (whole entry): T5 sequence (whole entry) with L80I, I85M
In short: as §1

OR5BH L80I = system: T13, OR5BH L80I
T13 sequence (whole entry): T5 sequence (whole entry) with L80I
In short: as §1

OR5C1 (Homo sapiens) = target: T14, OR5C1 (Homo sapiens) (UniProt Q8NGR4)
T14 sequence (whole entry): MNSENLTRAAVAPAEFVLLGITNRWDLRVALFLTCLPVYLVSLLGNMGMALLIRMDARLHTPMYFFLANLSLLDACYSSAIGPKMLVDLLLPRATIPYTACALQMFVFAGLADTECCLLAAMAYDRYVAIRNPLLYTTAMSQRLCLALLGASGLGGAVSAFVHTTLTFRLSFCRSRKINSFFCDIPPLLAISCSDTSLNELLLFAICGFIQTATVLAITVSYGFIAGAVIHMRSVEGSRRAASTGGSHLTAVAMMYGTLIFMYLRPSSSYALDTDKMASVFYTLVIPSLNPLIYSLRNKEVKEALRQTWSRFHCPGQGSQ
In short: as §1

OR5D13 (Homo sapiens) = target: T15, OR5D13 (Homo sapiens) (UniProt Q8NGL4)
T15 sequence (whole entry): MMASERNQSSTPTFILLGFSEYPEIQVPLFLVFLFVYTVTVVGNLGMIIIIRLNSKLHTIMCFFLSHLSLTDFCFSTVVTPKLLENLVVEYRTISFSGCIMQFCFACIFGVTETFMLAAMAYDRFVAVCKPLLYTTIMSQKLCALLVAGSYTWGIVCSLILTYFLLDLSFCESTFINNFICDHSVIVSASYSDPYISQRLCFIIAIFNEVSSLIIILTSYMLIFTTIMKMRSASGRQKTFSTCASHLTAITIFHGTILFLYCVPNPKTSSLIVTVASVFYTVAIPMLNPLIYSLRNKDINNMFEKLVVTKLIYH
In short: as §1

OR5D14 (Homo sapiens) = target: T16, OR5D14 (Homo sapiens) (UniProt Q8NGL3)
T16 sequence (whole entry): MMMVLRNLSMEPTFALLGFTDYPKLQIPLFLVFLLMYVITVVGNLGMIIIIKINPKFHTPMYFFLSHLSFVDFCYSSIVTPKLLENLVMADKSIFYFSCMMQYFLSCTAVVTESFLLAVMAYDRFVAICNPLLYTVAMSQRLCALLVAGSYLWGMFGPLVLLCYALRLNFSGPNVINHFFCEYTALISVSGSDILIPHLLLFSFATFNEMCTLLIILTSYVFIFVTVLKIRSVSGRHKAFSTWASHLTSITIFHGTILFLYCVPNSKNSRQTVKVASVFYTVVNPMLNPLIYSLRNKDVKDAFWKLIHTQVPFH
In short: as §1

OR5D16 (Homo sapiens) = target: T17, OR5D16 (Homo sapiens) (UniProt Q8NGK9)
T17 sequence (whole entry): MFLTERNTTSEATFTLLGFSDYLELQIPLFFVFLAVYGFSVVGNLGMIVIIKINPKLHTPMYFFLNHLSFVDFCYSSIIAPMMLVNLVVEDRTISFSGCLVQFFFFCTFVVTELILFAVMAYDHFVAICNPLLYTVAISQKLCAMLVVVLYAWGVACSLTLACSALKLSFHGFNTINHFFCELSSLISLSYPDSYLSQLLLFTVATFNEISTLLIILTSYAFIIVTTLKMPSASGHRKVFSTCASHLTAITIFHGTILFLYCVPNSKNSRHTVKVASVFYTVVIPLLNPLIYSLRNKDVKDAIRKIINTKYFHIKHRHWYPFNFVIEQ
In short: as §1

OR5D18 (Homo sapiens) = target: T18, OR5D18 (Homo sapiens) (UniProt Q8NGL1)
T18 sequence (whole entry): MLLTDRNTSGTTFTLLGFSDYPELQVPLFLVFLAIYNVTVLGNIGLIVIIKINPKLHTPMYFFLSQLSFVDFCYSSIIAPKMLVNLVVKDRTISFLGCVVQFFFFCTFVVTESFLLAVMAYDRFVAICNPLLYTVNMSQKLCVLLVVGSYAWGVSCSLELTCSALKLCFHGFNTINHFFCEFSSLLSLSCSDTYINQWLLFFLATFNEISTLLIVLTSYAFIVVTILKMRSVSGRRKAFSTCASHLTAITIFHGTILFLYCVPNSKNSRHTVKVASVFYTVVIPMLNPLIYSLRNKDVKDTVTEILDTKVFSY
In short: as §1

OR5DD C62Y = system: T19, OR5DD C62Y
T19 sequence (whole entry): T15 sequence (whole entry) with C62Y
In short: as §1

OR5DE S249A L290P = system: T20, OR5DE S249A L290P
T20 sequence (whole entry): T16 sequence (whole entry) with S249A, L290P
In short: as §1

Measured: odorant receptor agonist call;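 also: active if original authors judged signal statistically different from baseline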

CC1=C(O)C(=O)OC1C (centres undefined)
inactive: all assays above

CCC1OC(C)=C(O)C1=O (centres undefined)
inactive: all assays above

CCCCC(S)C(C)CO (centres undefined)
not listed: OR5B2 E6D | OR5B3 I198V G247A | OR5BC C141R | OR5BH L80I I85M | OR5BH L80I | OR5DD C62Y | OR5DE S249A L290P
inactive: all other assays above

CCC(S)C(C)CO (centres undefined)
not listed: OR5B2 E6D | OR5B3 I198V G247A | OR5BC C141R | OR5BH L80I I85M | OR5BH L80I | OR5DD C62Y | OR5DE S249A L290P
inactive: all other assays above

CC(CO)CS (centres undefined)
not listed: OR5B2 E6D | OR5B3 I198V G247A | OR5BC C141R | OR5BH L80I I85M | OR5BH L80I | OR5DD C62Y | OR5DE S249A L290P
inactive: all other assays above

CCC(=O)C=CC1C(C)=CCCC1(C)C (centres undefined)
inactive: OR5B17 (Homo sapiens)

CC(=O)c1c(C)c([N+](=O)[O-])c(C(C)(C)C)c([N+](=O)[O-])c1C
not listed: OR5B2 E6D | OR5B3 I198V G247A | OR5BC C141R | OR5BH L80I I85M | OR5BH L80I | OR5DD C62Y | OR5DE S249A L290P
inactive: all other assays above

CCCC(S)CCOC(C)=O (centres undefined)
inactive: all assays above

CCOC(=O)CC1(C)OCCO1
inactive: OR5B17 (Homo sapiens)

CCCCCCC=CCCC=O
inactive: all assays above

From the M2OR odorant receptor database
